Test results taken from ChEMBL document CHEMBL1135612, “Identification of potent and selective small-molecule inhibitors of caspase-3 through the use of extended tethering and structure-based drug design” (J Med Chem, 2002).
One block for each molecule: values may come before it.

Tests used:
Caspase-2 = target: T1, Caspase-2 (Homo sapiens, UniProt P42575); experiment: Inhibitory activity against of Caspase-2
T1 sequence (P42575 whole entry): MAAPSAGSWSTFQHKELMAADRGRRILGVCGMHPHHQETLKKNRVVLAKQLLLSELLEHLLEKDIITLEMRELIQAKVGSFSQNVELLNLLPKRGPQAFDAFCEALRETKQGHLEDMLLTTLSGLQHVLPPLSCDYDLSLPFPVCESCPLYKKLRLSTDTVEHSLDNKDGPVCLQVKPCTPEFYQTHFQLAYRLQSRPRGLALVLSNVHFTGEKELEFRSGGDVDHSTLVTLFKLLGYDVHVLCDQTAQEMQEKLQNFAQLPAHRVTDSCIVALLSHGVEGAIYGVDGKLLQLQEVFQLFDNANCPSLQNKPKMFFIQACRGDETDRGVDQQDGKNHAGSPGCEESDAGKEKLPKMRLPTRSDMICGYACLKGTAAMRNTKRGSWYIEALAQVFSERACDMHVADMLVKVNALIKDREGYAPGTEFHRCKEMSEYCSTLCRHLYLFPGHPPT
Procedure, shortened: (§1)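 Human recombinant caspase-1 (3 nM; 4 µM Ac-WEHD-AFC), -2 (17 nM; 40 µM Ac-VDVAD-AFC), -4 (60 nM; 30 µM Ac-WEHD-AFC) or -6 (2 nM; 7 µM Ac-VEID-AFC), final concentrations. Buffer: 25 mM HEPES pH 7.4, 0.1% CHAPS, 50 mM KCl, 5 mM β-ME. Enzyme preincubated 30 min RT with compound titrated in DMSO. Substrate starts reaction. AFC kinetics (ex 365/em 495 nm) read 15 min RT. IC50 from four-parameter fit.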

Caspase-4 = target: T2, Caspase-4 (Homo sapiens, UniProt P49662); experiment: Inhibitory activity against Caspase-4; procedure, shortened: as §1
T2 sequence (P49662 whole entry): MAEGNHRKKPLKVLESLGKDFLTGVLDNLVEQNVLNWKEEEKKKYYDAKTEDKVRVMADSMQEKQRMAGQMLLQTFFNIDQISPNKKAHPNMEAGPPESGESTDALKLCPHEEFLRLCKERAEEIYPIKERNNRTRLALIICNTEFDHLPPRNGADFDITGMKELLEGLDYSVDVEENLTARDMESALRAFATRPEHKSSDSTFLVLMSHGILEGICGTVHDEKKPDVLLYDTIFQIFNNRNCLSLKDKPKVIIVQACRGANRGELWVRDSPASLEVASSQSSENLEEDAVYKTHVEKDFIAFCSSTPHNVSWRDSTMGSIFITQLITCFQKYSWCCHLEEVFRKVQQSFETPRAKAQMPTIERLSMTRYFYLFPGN

Caspase-6 = target: T3, Caspase-6 (Homo sapiens, UniProt P55212); experiment: Inhibitory activity against Caspase-6; procedure, shortened: as §1
T3 sequence (P55212 whole entry): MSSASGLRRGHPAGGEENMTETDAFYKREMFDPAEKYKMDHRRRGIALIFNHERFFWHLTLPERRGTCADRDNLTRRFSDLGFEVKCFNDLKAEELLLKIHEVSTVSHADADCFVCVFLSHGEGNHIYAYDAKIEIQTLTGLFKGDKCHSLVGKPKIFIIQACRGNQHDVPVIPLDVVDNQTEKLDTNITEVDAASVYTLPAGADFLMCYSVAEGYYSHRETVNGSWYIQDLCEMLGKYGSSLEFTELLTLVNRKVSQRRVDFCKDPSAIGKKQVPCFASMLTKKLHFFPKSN

Caspase-3 = target: T4, Caspase-3 (Homo sapiens, UniProt P42574); experiment: Inhibitory activity against Caspase-3
T4 sequence (P42574 whole entry): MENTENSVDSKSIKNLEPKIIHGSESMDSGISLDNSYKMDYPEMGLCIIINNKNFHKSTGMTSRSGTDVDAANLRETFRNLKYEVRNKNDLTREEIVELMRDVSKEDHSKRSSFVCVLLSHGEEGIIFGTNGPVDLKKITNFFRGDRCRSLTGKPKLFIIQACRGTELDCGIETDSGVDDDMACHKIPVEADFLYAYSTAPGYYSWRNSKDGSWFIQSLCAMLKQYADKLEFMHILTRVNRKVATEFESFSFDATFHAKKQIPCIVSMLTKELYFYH

Caspase-7 = target: T5, Caspase-7 (Homo sapiens, UniProt P55210); experiment: Inhibitory activity against Caspase-7
T5 sequence (P55210 whole entry): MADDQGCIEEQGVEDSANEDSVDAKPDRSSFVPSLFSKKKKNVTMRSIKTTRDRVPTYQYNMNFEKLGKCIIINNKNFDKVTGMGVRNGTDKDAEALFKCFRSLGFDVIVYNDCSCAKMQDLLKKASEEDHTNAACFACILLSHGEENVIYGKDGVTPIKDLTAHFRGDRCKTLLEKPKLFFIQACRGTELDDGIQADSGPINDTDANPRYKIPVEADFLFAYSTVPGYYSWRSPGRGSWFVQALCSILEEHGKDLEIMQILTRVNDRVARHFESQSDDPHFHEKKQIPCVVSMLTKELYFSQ
Procedure, shortened: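 Caspase-7 assay: 1 nM recombinant human enzyme and 30 µM Ac-DEVD-AFC, final, in 25 mM HEPES pH 7.4, 0.1% CHAPS, 50 mM KCl, 5 mM CaCl2, 5 mM β-ME. Enzyme preincubated 30 min RT with compound titrated in DMSO, then substrate added. Kinetic AFC fluorescence (ex 365/em 495 nm) over 15 min at RT. IC50 by four-parameter fit.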

Caspase-1 = target: T6, Caspase-1 (Homo sapiens, UniProt P29466); experiment: Inhibitory activity against of Caspase-1; procedure, shortened: as §1
T6 sequence (P29466 whole entry): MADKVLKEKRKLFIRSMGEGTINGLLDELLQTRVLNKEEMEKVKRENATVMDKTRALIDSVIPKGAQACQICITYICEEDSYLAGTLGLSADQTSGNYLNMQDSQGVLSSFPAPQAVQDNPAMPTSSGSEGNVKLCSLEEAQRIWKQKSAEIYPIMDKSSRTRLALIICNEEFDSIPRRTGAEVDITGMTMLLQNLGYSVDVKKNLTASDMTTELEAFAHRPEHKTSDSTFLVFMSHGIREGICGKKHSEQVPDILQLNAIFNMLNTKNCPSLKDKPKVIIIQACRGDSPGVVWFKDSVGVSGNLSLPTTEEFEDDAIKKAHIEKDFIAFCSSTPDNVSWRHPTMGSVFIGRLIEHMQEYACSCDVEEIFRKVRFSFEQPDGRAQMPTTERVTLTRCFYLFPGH

Caspase-8 = Caspase-8 (Homo sapiens, UniProt Q14790); experiment: Inhibitory activity against Caspase-8
Procedure, shortened: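 In-house expressed, purified human caspase-8 at 10 nM, final, with 3 µM Ac-IETD-AFC in 100 mM HEPES pH 7.4, 10% sucrose, 0.1% CHAPS, 10 mM DTT. Enzyme was preincubated 30 min at RT with DMSO-titrated compound, and substrate started the reaction. Fluorescence (ex 365/em 495 nm) was read kinetically for 15 min at RT. IC50 came from a four-parameter fit.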

Caspase-5 = target: T7, Caspase-5 (Homo sapiens, UniProt P51878); experiment: Inhibitory activity against Caspase-5
T7 sequence (P51878 whole entry): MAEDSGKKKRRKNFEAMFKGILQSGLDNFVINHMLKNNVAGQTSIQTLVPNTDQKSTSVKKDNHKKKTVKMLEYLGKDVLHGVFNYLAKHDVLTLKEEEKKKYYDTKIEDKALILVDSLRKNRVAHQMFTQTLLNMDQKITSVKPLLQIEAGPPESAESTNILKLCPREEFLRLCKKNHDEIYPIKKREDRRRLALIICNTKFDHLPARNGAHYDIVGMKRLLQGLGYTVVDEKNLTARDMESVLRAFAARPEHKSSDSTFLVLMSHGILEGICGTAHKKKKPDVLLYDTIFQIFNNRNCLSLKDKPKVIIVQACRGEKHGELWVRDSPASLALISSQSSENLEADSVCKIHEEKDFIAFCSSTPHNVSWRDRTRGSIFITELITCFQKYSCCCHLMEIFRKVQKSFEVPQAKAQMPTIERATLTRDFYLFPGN
Procedure, shortened: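 Recombinant human caspase-5 at 83 nM, final, with 30 µM Ac-WEHD-AFC in 100 mM HEPES pH 7.4, 10% sucrose, 0.1% CHAPS, 200 mM NaCl, 10 mM DTT. Enzyme and DMSO-titrated compound stood together 30 min at RT before substrate addition. Fluorescence (ex 365/em 495 nm) followed kinetically 15 min at RT. IC50 came from a four-parameter curve fit.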

Caspase-8, sequence (Q14790 217-374 limits assumed): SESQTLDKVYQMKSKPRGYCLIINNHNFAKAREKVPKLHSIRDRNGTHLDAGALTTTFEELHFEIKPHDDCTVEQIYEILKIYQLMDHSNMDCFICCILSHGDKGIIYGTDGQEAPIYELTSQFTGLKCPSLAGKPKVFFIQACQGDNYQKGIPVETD
Caspase-8, sequence (Q14790 385-479 limits assumed): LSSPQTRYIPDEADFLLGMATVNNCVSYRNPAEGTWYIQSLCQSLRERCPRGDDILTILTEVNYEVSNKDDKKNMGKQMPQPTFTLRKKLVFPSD

Ki (Caspase-2): 9 µM
Ki (Caspase-4): 21 µM
Ki (Caspase-6): 1 µM
Ki (Caspase-3): 0.2 µM
Ki (Caspase-7): 0.47 µM
Ki (Caspase-1): 0.16 µM
Ki (Caspase-8): 0.15 µM
Ki (Caspase-5): 12 µM
Structure (SMILES): O=C[C@H](CC(=O)O)NC(=O)c1ccc(CNS(=O)(=O)c2ccc(O)c(C(=O)O)c2)cc1

Ki (Caspase-2): 16 µM
Ki (Caspase-4): 13 µM
Ki (Caspase-6): 2.3 µM
Ki (Caspase-3): 0.03 µM
Ki (Caspase-7): 0.09 µM
Ki (Caspase-1): 8.3 µM
Ki (Caspase-8): 19 µM
Ki (Caspase-5): 23 µM
Structure (SMILES): O=C(O)C[C@H](NC(=O)c1cnc(CNS(=O)(=O)c2ccc(O)c(C(=O)O)c2)s1)C(=O)CSCc1ccccc1Cl

Ki (Caspase-2): 64 µM
Ki (Caspase-4): > 100 µM
Ki (Caspase-6): 9.7 µM
Ki (Caspase-3): 0.02 µM
Ki (Caspase-7): 0.13 µM
Ki (Caspase-1): 3.2 µM
Ki (Caspase-8): 0.33 µM
Ki (Caspase-5): 63 µM
Structure (SMILES): O=C(O)C[C@H](NC(=O)c1ccc(CNS(=O)(=O)c2ccc(O)c(C(=O)O)c2)s1)C(=O)CSCc1ccccc1Cl

Ki (Caspase-2): 21 µM
Ki (Caspase-4): 38 µM
Ki (Caspase-6): 0.54 µM
Ki (Caspase-3): 0.12 µM
Ki (Caspase-7): 0.12 µM
Ki (Caspase-1): 1.9 µM
Ki (Caspase-8): 0.05 µM
Ki (Caspase-5): 24 µM
Structure (SMILES): O=C[C@H](CC(=O)O)NC(=O)c1ccc(CNS(=O)(=O)c2ccc(O)c(C(=O)O)c2)s1

Further lines, the molecule ahead of its results:

Structure (SMILES): O=C[C@H](CC(=O)O)NC(=O)c1ccc(CNS(=O)(=O)c2ccc(O)c(C(=O)O)c2)nc1
Ki (Caspase-2): 0.96 µM
Ki (Caspase-4): 92 µM
Ki (Caspase-6): 1.4 µM
Ki (Caspase-3): 0.05 µM
Ki (Caspase-7): 0.13 µM
Ki (Caspase-8): 0.88 µM
Ki (Caspase-5): 22 µM

Structure (SMILES): O=C(O)C[C@H](NC(=O)c1cnc(CNS(=O)(=O)c2ccc(O)c(C(=O)O)c2)nc1)C(=O)CSCc1ccccc1Cl
Ki (Caspase-2): 30 µM
Ki (Caspase-4): 22 µM
Ki (Caspase-6): 0.19 µM
Ki (Caspase-3): 0.02 µM
Ki (Caspase-7): 0.09 µM
Ki (Caspase-1): 25 µM
Ki (Caspase-8): 28 µM
Ki (Caspase-5): 32 µM

Structure (SMILES): Cc1cc(CNS(=O)(=O)c2ccc(O)c(C(=O)O)c2)sc1C(=O)N[C@@H](CC(=O)O)C(=O)CSCc1ccccc1Cl
Ki (Caspase-2): 37 µM
Ki (Caspase-4): 27 µM
Ki (Caspase-6): 2.4 µM
Ki (Caspase-3): 0.04 µM
Ki (Caspase-7): 0.94 µM
Ki (Caspase-1): 2.7 µM
Ki (Caspase-8): 0.71 µM
Ki (Caspase-5): 36 µM

Structure (SMILES): CN(Cc1ccc(O)c(C(=O)O)c1)Cc1ccc(C(=O)N[C@@H](CC(=O)O)C(=O)CSCc2ccccc2Cl)s1
Ki (Caspase-2): 30 µM
Ki (Caspase-4): 96 µM
Ki (Caspase-6): 22 µM
Ki (Caspase-3): 0.09 µM
Ki (Caspase-7): 0.19 µM
Ki (Caspase-1): 12 µM
Ki (Caspase-8): 4 µM
Ki (Caspase-5): 98 µM
